Several values for one entry are separate records, joined by “and”; a condition that tells them apart may be missing. Equal entries are not always repeated.
Experiments:
Assay type in all cases: functional
Homo sapiens [1] = species: Homo sapiens; test: In vitro methemoglobin (metHb) forming activity in normal human erythrocytes.
Outline: (§1)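 Blood (30–40 mL) from normal or G6PD-deficient human volunteers, anticoagulated with sodium edetate. Washed erythrocytes suspended to 50% in buffered dextrose saline, incubated with each compound at 37 °C for 2 h. Reaction stopped on ice for 5 min. Cells spun at 1500g for 10 min at 5 °C, washed twice in ice-cold buffered saline dextrose, resuspended to 50%.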

Homo sapiens [2] = species: Homo sapiens; test: In vitro methemoglobin (metHb) forming activity in Glucose-6-phosphate dehydrogenase- (G6PD-) deficient human erythrocytes at 0.05 mM; outline: as §1
Homo sapiens [3] = species: Homo sapiens; test: In vitro decreasing the GSH content in normal in human erythrocytes at 0.05 mM; outline: as §1
Homo sapiens [4] = species: Homo sapiens; test: In vitro methemoglobin (metHb) forming activity in normal human erythrocytes at 0.05 mM; outline: as §1
Homo sapiens [5] = species: Homo sapiens; test: In vitro decreasing the GSH content in normal in human erythrocytes at 0.01 mM; outline: as §1

In the case of CC(CCCN)Nc1cc(O)cc2cccnc12 (stereo unspecified), the Methemoglobin (Homo sapiens [1]) is reported as 1.1%, the Methemoglobin (Homo sapiens [2]) is reported as 1.7% and 1.2% and the GSH level (Homo sapiens [3]) is reported as 63.4% and 44.8%. The Methemoglobin (Homo sapiens [4]) was 1.1% and the “GSH level (mg)” value (Homo sapiens [5]) was 63.8% and 45.8%.

In the case of COc1cc(N)c2ncccc2c1O, the Methemoglobin (Homo sapiens [2]) is reported as 43.8% and 22.3% and the Methemoglobin (Homo sapiens [4]) is reported as 34.2%.

Nc1cc(O)c(O)c2cccnc12 [5,6-DIHYDROXY-8-AMINOQUINOLINE] gave a Methemoglobin (Homo sapiens [1]) of 4.8% and a Methemoglobin (Homo sapiens [4]) of 22.3%.

Compound CC(CCCN)Nc1cc(O)c(O)c2cccnc12 (stereo unspecified) [5-HYDROXYDESMETHYLPRIMAQUINE] has a Methemoglobin (Homo sapiens [1]) of 4.2% and a Methemoglobin (Homo sapiens [4]) of 16.3%.

For COc1cc(NC(C)CCCN)c2ncccc2c1O (stereo unspecified) [5-HYDROXYPRIMAQUINE], the Methemoglobin (Homo sapiens [1]) was 3.4% and the Methemoglobin (Homo sapiens [4]) was 12.8%.

COc1cc(NC(C)CCCN)c2ncccc2c1 (stereo unspecified) [PRIMAQUINE] was tested, and the Methemoglobin (Homo sapiens [2]) was 1.3%, the GSH level (Homo sapiens [3]) was 60% and 47.4% and the Methemoglobin (Homo sapiens [4]) was 1%.

Source: ChEMBL document CHEMBL1122627, “Synthesis of certain hydroxy analogues of the antimalarial drug primaquine and their in vitro methemoglobin-producing and glutathione-depleting activity in human erythrocytes” (1984)
